One test deals with HeLa. The test can be described thus: Antiproliferative activity against human HeLa cells after 2 days by MTT assay. The format is functional, cell-based. Conditions: 48 h. Put shortly:
(§1)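 Cells (5×10^3 per well) in DMEM with 10% FBS, glucose, glutamine and antibiotics were exposed to serial dilutions (stocks in DMSO) for 2 days at 37 °C, 5% CO2. MTT was added for 3 h, formazan was dissolved in DMSO and absorbance read at 490 nm. Viability was taken as % of untreated cells. IC50 was read graphically from three independent experiments.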

The subject of a further test is HEK293. The test can be described thus: Antiproliferative activity against human HEK293 cells after 2 days by MTT assay. The format is cell-based. As to conditions: HEK293, 48 h. The essentials:
as §1

A further test deals with MCF7. Briefly: Antiproliferative activity against human MCF7 cells after 2 days by MTT assay. It counts as functional, cell-based. Conditions: MCF7, 48 h. The essentials: as §1
A further test deals with HT-29. Briefly: Antiproliferative activity against human HT-29 cells after 2 days by MTT assay. Conditions: HT-29, 48 h. The format is functional, cell-based. The essentials:
as §1

In the case of `COc1cc2c(c(OC)c1OC)-c1ccc(OC)c(=O)cc1[C@@H](NC(=O)Nc1ccccc1F)CC2`, the IC50 in the test on HeLa worked out at 6 nM; in the test with HEK293 it was 5 nM; with MCF7 it was 6 nM; in the test on HT-29, 4.7 nM.
As to `COc1cc2c(c(OC)c1OC)-c1ccc(OC)c(=O)cc1[C@@H](NC(=O)Nc1ccccc1C#N)CC2`, the IC50 in the test with HeLa is 10 nM; in the test with HEK293 it was 11 nM; in the test on MCF7, 11 nM; in the test with HT-29, 11 nM.
`COc1cc2c(c(OC)c1OC)-c1ccc(OC)c(=O)cc1[C@@H](NC(=O)Nc1ccc(Cl)cc1Cl)CC2`: the concentration for half-maximal inhibition (IC50) in the test with HeLa was determined as 42 nM; with HEK293, 32 nM; in the test on MCF7, 24 nM; with HT-29, 31 nM.
Consider `COc1cc2c(c(OC)c1OC)-c1ccc(OC)c(=O)cc1[C@@H](NC(=O)Nc1ccc3ccccc3c1)CC2`, for which the IC50 with HeLa was 7 nM; in the test on HEK293 it was 7 nM; with MCF7 it was 10 nM; with HT-29 it was 8 nM.
With `COc1cc2c(c(OC)c1OC)-c1ccc(OC)c(=O)cc1[C@@H](NC(=O)Nc1c(C)cccc1C)CC2`, the concentration for half-maximal inhibition (IC50) stood at 242 nM with HeLa, 218 nM in the test on HEK293, 240 nM in the test on MCF7 and 130 nM in the test with HT-29.
`COc1cc2c(c(OC)c1OC)-c1ccc(OC)c(=O)cc1[C@@H](NC(=O)Nc1c(Cl)cccc1Cl)CC2`: the IC50 in the test with HeLa was 22 nM; with HEK293, 42 nM; with MCF7, 13 nM; in the test on HT-29 it was 40 nM.
The matching figures for `COc1cc2c(c(OC)c1OC)-c1ccc(OC)c(=O)cc1[C@@H](NC(=O)Nc1c(Cl)cc(F)cc1Cl)CC2`: 20 nM, 92 nM, 14 nM and 30 nM.
As for `COc1cc2c(c(OC)c1OC)-c1ccc(OC)c(=O)cc1[C@@H](NC(=O)NC1CCCCC1)CC2`, the IC50 in the test with HeLa is 87 nM; in the test on HEK293, 98 nM; with MCF7 it was 89 nM; with HT-29, 37 nM.
Turning to `COc1cc2c(c(OC)c1OC)-c1ccc(OC)c(=O)cc1[C@@H](NC(=O)Nc1cc(F)cc(F)c1)CC2`, the half-inhibitory concentration (IC50) with HeLa amounted to 16 nM; in the test with HEK293 it was 10 nM; with MCF7, 20 nM; in the test with HT-29, 10 nM.
With `COc1cc2c(c(OC)c1OC)-c1ccc(OC)c(=O)cc1[C@@H](NC(=O)Nc1cccc3ccccc13)CC2`, the IC50 was found to be 16 nM in the test on HeLa, 9 nM in the test with HEK293, 17 nM in the test on MCF7 and 11.1 nM in the test on HT-29.
On to `COc1cc2c(c(OC)c1OC)-c1ccc(OC)c(=O)cc1[C@@H](NC(=O)Nc1ccccc1OC(F)(F)F)CC2`, for which the IC50 stood at 3 nM in the test with HeLa, 5 nM with HEK293, 4.4 nM with MCF7 and 3.8 nM in the test with HT-29.
The matching figures for `COc1cc2c(c(OC)c1OC)-c1ccc(OC)c(=O)cc1[C@@H](NC(=O)Nc1ccc(C(F)(F)F)cc1Cl)CC2`: 220 nM, 220 nM, 200 nM and 190 nM.
For the molecule `COc1cc2c(c(OC)c1OC)-c1ccc(OC)c(=O)cc1[C@@H](NC(=O)Nc1ccccc1)CC2`, the 50% inhibitory concentration (IC50) is 12 nM with HeLa, 10 nM in the test with HEK293, 12 nM in the test with MCF7 and 11 nM in the test on HT-29.

Source of the values: ChEMBL document CHEMBL4229380, “Arylureas derived from colchicine: Enhancement of colchicine oncogene downregulation activity” (Eur J Med Chem, 2018).
